TRPC4 potent: TRPC4 (mouse) allosteric potentiation; Q9QUQ5; HEK293 TRPC4beta/mu-opioid, DAMGO EC20, Fluo-4 Ca2+ flux; hits give high values; B-score at 10 µM; 310,000 tested, 0.42% active; AID 2227;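 active = B-score of calcium response area above 5 SD of library B-scores, with initial fluorescence ratio within 5 SD of library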;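 also: B-score of integrated fluorescence ratio over time as area under calcium response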
TRPC6 inh: inhibitors of mouse TRPC6 channel. Q61143. HEK293-TRPC6, membrane potential dye, ACh-evoked depolarization; hits give low values. B-score at 10 µM. 310,000 tested, 1.1% active. AID 2553;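 active = B-score under library mean minus 3 SD, initial fluorescence not abnormally high, positive integrated signal ratio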;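 also: B-score derived from integrated fluorescence ratio over the kinetic read; more negative B-score means stronger inhibition of depolarization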
Target sequence (Q61143 whole entry, looked up): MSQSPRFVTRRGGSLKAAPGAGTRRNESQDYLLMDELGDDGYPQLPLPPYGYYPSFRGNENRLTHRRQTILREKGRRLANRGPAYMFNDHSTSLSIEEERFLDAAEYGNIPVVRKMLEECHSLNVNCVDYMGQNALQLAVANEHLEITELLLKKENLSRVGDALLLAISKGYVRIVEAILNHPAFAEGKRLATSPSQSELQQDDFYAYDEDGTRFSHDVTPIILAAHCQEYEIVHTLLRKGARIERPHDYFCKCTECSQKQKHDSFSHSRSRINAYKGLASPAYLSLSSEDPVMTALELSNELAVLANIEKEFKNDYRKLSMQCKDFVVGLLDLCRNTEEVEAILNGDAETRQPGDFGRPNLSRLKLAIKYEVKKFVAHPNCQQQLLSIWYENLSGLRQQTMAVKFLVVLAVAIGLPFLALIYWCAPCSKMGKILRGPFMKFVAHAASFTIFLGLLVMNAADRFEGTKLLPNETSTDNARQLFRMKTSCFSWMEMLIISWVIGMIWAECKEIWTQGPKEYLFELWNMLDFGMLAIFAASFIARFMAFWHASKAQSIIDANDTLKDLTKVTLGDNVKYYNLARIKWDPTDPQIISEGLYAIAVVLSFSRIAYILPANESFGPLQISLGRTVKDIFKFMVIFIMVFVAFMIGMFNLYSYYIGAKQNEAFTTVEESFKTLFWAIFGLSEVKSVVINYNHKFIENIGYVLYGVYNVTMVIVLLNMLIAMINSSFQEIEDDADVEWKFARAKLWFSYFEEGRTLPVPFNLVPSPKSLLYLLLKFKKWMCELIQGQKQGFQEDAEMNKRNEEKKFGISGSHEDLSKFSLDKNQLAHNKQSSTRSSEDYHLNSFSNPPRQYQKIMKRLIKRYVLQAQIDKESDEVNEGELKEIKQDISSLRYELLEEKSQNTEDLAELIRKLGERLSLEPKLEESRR
TRPC6 act: activates the mouse TRPC6 cation channel. HEK293-TRPC6 membrane potential dye fluorescence; hits give high values. B-score at 10 µM. 310,000 tested, 0.13% active;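 active = B-score of the integrated fluorescence ratio above library mean plus 3 SD, and starting fluorescence ratio within library mean plus 5 SD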;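 also: higher score means more depolarization so channel activation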
TRPC4 block: blocks the mouse TRPC4 cation channel; HEK293 TRPC4beta/mu-opioid, DAMGO-evoked Fluo4 calcium flux; hits give low values; B-score at 10 µM; 300,000 tested, 0.39% active; AID 2247;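 active = B-score over 3 SD under the library average, no early fluorescence shift, positive overall ratio signal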
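Assay system – HEK293 line stably carrying TRPC4beta and mu-opioid receptor · Doses – single dose · Detection – Fluo4 calcium-dye fluorescence, kinetic read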
TRPC4 act: opens the mouse TRPC4 cation channel; Q9QUQ5; HEK293 TRPC4beta/mu-opioid, Fluo4 calcium fluorescence; hits give high values; B-score at 10 µM; 310,000 tested, 0.49% active;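 active = B-score above 5 SD of library B-scores, and initial fluorescence ratio not above library mean plus 5 SD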;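 also: positive B-score marks a calcium rise read as TRPC4 activation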
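Assay system: HEK293 cells stably co-expressing mouse TRPC4beta and mu-opioid receptor / Timing: Fluo4 dye loading 45 min at room temperature, 110 s recording / Signal: Fluo4 calcium-sensitive dye fluorescence, kinetic, 1 Hz baseline / Read-out: integrated baseline-normalised fluorescence ratio, converted to per-well B score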
TRPC4 sel inh 2: second selectivity test of TRPC6 inhibitors: effect on mouse TRPC4. HEK293 TRPC4/MOR, membrane potential dye fluorescence; channel activated by saturating DAMGO dose. 920 tested, 42% active. inhibition, % at 10 µM. AID 2776. shares compounds with TRPC6 inh;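 active = compounds whose fluorescence signal differed from control wells by over 3 SD, either direction, in both duplicate plates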
TRPC4 spec: selectivity of TRPC6 inhibitors: effect on mouse TRPC4. shares compounds with TRPC6 inh. HEK293 TRPC4/mu-opioid, membrane potential fluorescence. activity change, negative = inhibition, % at 10 µM. 920 tested, 61% active. AID 2777;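 active = rise or fall in signal beyond 3 SD of buffer-only wells in both replicate plates, either sign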;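 also: integrated kinetic ratio of fluorescence range over baseline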
HEK293 MPD ctr 2-1: second check of TRPC6 inhibitor effects in parental HEK293 cells. AID 2779. shares compounds with TRPC6 inh. 920 tested, 31% active. signal change vs control, % at 10 µM. parental HEK293 membrane potential dye fluorescence; maximal acetylcholine challenge after compound addition;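 active = membrane potential signal moving either way by over 3 SD of the maximum-effect control, in both duplicate plates, meaning non-specific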
HEK293 MPD ctr-1: checks TRPC6 inhibitor effects in parental HEK293 cells; shares compounds with TRPC6 inh; parental HEK293 membrane potential dye fluorescence; 920 tested, 60% active; AID 2780; membrane potential signal change, % at 10 µM;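 active = membrane potential signal shifting up or down by more than 3 SD of buffer-only wells, on both duplicate plates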
HEK293 MPD ctr-2: checks TRPC6 modulator effects in parental HEK293 cells; shares compounds with TRPC6 inh; membrane potential dye fluorescence; membrane potential signal change, % at 10 µM; 2,400 tested, 51% active; AID 488924;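 active = membrane potential signal moves up or down beyond 5 SD from buffer-only wells, on both duplicate plates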
HEK293 MPD ctr 2-2: second counter-screen for TRPC6 modulators: effect in parental HEK293 cells | shares compounds with TRPC6 inh | membrane potential dye fluorescence; after compound, maximal acetylcholine stimulation | inhibition, % at 10 µM | 2,400 tested, 14% active;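 active = membrane potential signal drops by more than 5 SD from the mean control signal, in both duplicate plates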;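 also: plate controls were acetylcholine ECmax control wells for no effect and buffer only wells for full effect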
TRPC4 ctr mod: tests whether TRPC6 modulators also affect mouse TRPC4; shares compounds with TRPC6 inh; HEK293 TRPC4/mu-opioid, membrane potential fluorescence; percent change from control (negative = decrease, positive = increase), % at 10 µM; 2,400 tested, 69% active; AID 488927;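 active = membrane potential signal moved up or down beyond 5 SD of buffer control wells, in both duplicate plates, actives on both sides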;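 also: plate controls were assay buffer wells for no effect and DAMGO maximal-effect wells for full effect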
TRPC4 ctr inh 2: second selectivity test of TRPC6 modulators against mouse TRPC4; shares compounds with TRPC6 inh; HEK293 TRPC4/mu-opioid, membrane potential dye fluorescence; stimulated with maximal-effect DAMGO; inhibition, % at 10 µM; 2,400 tested, 55% active; AID 488928;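 active = drop in membrane potential signal beyond 5 SD of the control wells in both duplicate plates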;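 also: TRPC4 counter screen for TRPC6 hits run under conditions tuned for TRPC6 not TRPC4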
TRPC6 block conf: confirmation of mouse TRPC6 inhibitors. shares compounds with TRPC6 inh. HEK293-TRPC6, membrane potential dye, ACh-evoked depolarization. inhibition, % at 10 µM. 3,300 tested, 43% active. AID 488960;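 active = fluorescence ratio falls more than 5 SD below the full-stimulation control mean, in both duplicate runs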;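 also: integrated fluorescence ratio of peak minus minimum over baseline after agonist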
TRPC6 act conf: mouse TRPC6 activator confirmation; shares compounds with TRPC6 inh; HEK293-TRPC6 membrane potential dye fluorescence, FDSS; activation, % at 10 µM; 2,800 tested, 11% active;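 active = ratio signal rise beyond 5 SD above unstimulated control wells' mean, seen in both duplicate runs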;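 also: plate controls were buffer EC0 wells for no effect and acetylcholine ECmax response for full effect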
* = called active by the depositor. Compounds with a hit are over-represented: about 2.3% of the library has one in this group of screens.

How did COC1=C(Nc2ccccc2OC)C(=O)c2ccccc2C1=O do in these assays?
TRPC4 potent: inactive; TRPC6 inh: -5.8*; TRPC6 act: inactive; TRPC4 block: inactive; TRPC4 act: inactive; HEK293 MPD ctr-2: -91%*; HEK293 MPD ctr 2-2: inactive; TRPC4 ctr mod: -24%*; TRPC4 ctr inh 2: 38%*; TRPC6 block conf: inactive; TRPC6 act conf: inactive

What do the screens show for `Cc1cccc(C)c1OCCNC(=O)c1ccc2ccccc2n1`?
TRPC4 potent: inactive; TRPC6 inh: -13*; TRPC6 act: 12*; TRPC4 block: inactive; TRPC4 act: inactive; HEK293 MPD ctr-2: 150%*; HEK293 MPD ctr 2-2: inactive; TRPC4 ctr mod: inactive; TRPC4 ctr inh 2: 44%*; TRPC6 block conf: 91%*; TRPC6 act conf: 78%*

How did O=C(COc1ccc([N+](=O)[O-])cc1)Nc1ccncc1 do in these assays?
TRPC4 potent: inactive; TRPC6 inh: -5.2*; TRPC6 act: inactive; TRPC4 block: inactive; TRPC4 act: inactive; HEK293 MPD ctr-2: -134%*; HEK293 MPD ctr 2-2: inactive; TRPC4 ctr mod: -28%*; TRPC4 ctr inh 2: 32%*; TRPC6 block conf: 37%*; TRPC6 act conf: inactive

Results for CCOC(=O)c1c2n(c3c(NCc4ccccc4)ncnc13)CCCC2 ?
TRPC4 potent: inactive; TRPC6 inh: -5.2*; TRPC6 act: inactive; TRPC4 block: inactive; TRPC4 act: inactive; HEK293 MPD ctr-2: -94%*; HEK293 MPD ctr 2-2: 66%*; TRPC4 ctr mod: -16%*; TRPC4 ctr inh 2: 46%*; TRPC6 block conf: 54%*; TRPC6 act conf: inactive

What do the screens show for `FC(F)Sc1ccc(-n2cc(-c3ccc(Cl)cc3)[n+]3c2CCC3)cc1`?
TRPC4 potent: inactive; TRPC6 inh: -7*; TRPC6 act: inactive; TRPC4 block: inactive; TRPC4 act: inactive; TRPC4 sel inh 2: inactive; TRPC4 spec: -14%*; HEK293 MPD ctr 2-1: -40%*; HEK293 MPD ctr-1: -216%*; TRPC6 block conf: 53%*; TRPC6 act conf: inactive

How did CCOc1cccc2sc(N(CCCN(C)C)C(=O)c3ccc(S(=O)(=O)N4CCCCCC4)cc3)nc12 do in these assays?
TRPC4 potent: inactive; TRPC6 inh: inactive; TRPC6 act: inactive; TRPC4 block: inactive; TRPC4 act: inactive

How did CCOC(=O)C(CC)n1nc(C)n2c(cc3occc32)c1=O (centres undefined) do in these assays?
TRPC4 potent: inactive; TRPC6 inh: inactive; TRPC6 act: inactive; TRPC4 block: inactive; TRPC4 act: inactive

Results for CCOC(=O)c1c(NC(=O)c2ccc(S(=O)(=O)N(C)CC3CCCO3)cc2)sc2c1CCN(C)C2 (centres undefined) ?
TRPC4 potent: inactive; TRPC6 inh: -5.2*; TRPC6 act: inactive; TRPC4 block: inactive; TRPC4 act: inactive; HEK293 MPD ctr-2: 167%*; HEK293 MPD ctr 2-2: inactive; TRPC4 ctr mod: -30%*; TRPC4 ctr inh 2: inactive; TRPC6 block conf: inactive; TRPC6 act conf: inactive

How did N#CC1(NC(=O)COC(=O)c2nc(Cl)c(Cl)c(N)c2Cl)CCCCC1 do in these assays?
TRPC4 potent: inactive; TRPC6 inh: inactive; TRPC6 act: inactive; TRPC4 block: inactive; TRPC4 act: inactive

Results for CC(=O)c1cccc(NC(=O)c2cc3nc(C)cc(C)n3n2)c1 ?
TRPC4 potent: inactive; TRPC6 inh: -5.1*; TRPC6 act: inactive; TRPC4 block: inactive; TRPC4 act: inactive; HEK293 MPD ctr-2: inactive; HEK293 MPD ctr 2-2: inactive; TRPC4 ctr mod: inactive; TRPC4 ctr inh 2: inactive; TRPC6 block conf: inactive; TRPC6 act conf: inactive

What do the screens show for `CCCn1c(NC(=O)c2ccccc2)nc2ccccc21`?
TRPC4 potent: inactive; TRPC6 inh: inactive; TRPC6 act: inactive; TRPC4 block: inactive; TRPC4 act: inactive

What do the screens show for `CCN=C1SC(C(=O)Nc2ccc(OC)cc2)CC(=O)N1CC` (centres undefined)?
TRPC4 potent: inactive; TRPC6 inh: inactive; TRPC6 act: inactive; TRPC4 block: inactive; TRPC4 act: inactive

How did COc1ccc(OC)c(NC(=O)CSc2nnc(CNC(=O)c3cccs3)o2)c1 do in these assays?
TRPC4 potent: inactive; TRPC6 inh: inactive; TRPC6 act: inactive; TRPC4 block: inactive; TRPC4 act: inactive

Results for CCN(CC)C(=O)N1CCn2c(nc3ccccc32)C1 ?
TRPC4 potent: inactive; TRPC6 inh: -5.5*; TRPC6 act: inactive; TRPC4 block: inactive; TRPC4 act: inactive; HEK293 MPD ctr-2: inactive; HEK293 MPD ctr 2-2: inactive; TRPC4 ctr mod: 12%*; TRPC4 ctr inh 2: inactive; TRPC6 block conf: inactive; TRPC6 act conf: inactive

How did NS(=O)(=O)c1ccc(NC(=O)NC2CC(=O)N(c3ccc4c(c3)OCCO4)C2)cc1 (centres undefined) do in these assays?
TRPC4 potent: inactive; TRPC6 inh: inactive; TRPC6 act: inactive; TRPC4 block: inactive; TRPC4 act: inactive

How did Cn1cnc([N+](=O)[O-])c1Sc1ccc(Br)cc1 do in these assays?
TRPC4 potent: inactive; TRPC6 inh: inactive; TRPC6 act: inactive; TRPC4 block: inactive; TRPC4 act: inactive

Screens (PubChem BioAssay)
